In the EternaBench riboswitch data:

Tested on: MS2 coat protein
Experiment: apparent Kd, MS2 coat protein; higher = weaker binding; RNA-MaP array; FMN 200 µM where present
Outline: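 SNAP-549-labelled MS2 coat protein, doubled from 0.7 or 1.5 nM to 3 µM, was titrated over designs transcribed by stalled E. coli RNA polymerase on Illumina sequencing-chip clusters. Titrations were run without and then with constant ligand in 100 mM Tris-HCl pH 7.5, 80 mM KCl, 4 mM MgCl2, BSA, DTT, yeast tRNA and Tween-20. The apparent Kd is the median of filtered per-cluster fits to green signal normalised to red-channel RNA signal and control-cluster median Fmax.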

[1] = designed as: OFF switch for flavin mononucleotide, no ligand
[2] = ligand present: flavin mononucleotide, designed as: OFF switch for flavin mononucleotide
[3] = designed as: ON switch for flavin mononucleotide, no ligand
[4] = ligand present: flavin mononucleotide, designed as: ON switch for flavin mononucleotide

| Sequence | apparent Kd [1] [nM] | apparent Kd [2] [nM] | apparent Kd [3] [nM] | apparent Kd [4] [nM] |
| --- | --- | --- | --- | --- |
| CAUGUGUAAGGAUAUGACAAUGGUAUCUUCGGAUACCAUUGUCAGAAGGUACAUGAGGAUCACCCAUGUGGAUC | 441 | 103 |  |  |
| UGUCAAAAUGAAGGAUAUCUAAGCAUAAACCAUAGAGAAGGUCAAUAGUACAUGAGGAUCACCCAUGUUAGAAUAGAUGGGUUA | 99.9 | 155 |  |  |
| CCUGUGUGAGGAUAUGGUGUUGGCCACAAGGAAUAGCUCCUCCAGAAGGCACAUGAGGAUCACCCAUGUCGUGG | 17.6 | 80.3 |  |  |
| AAUAAACAUGAGGAUCACCCAUGUAAAUGGGUACAAGGAUAUGCGAAAAGAAACAAAGAAGCAGAAGGUGUAAAGA |  |  | 836 | 1040 |
| GUACUGUAGUGAGGAUAUACGAGAACGAUAGUUCGGCGAUCCAUUUAUACAUGAGGAUCACCCAUGUAGAAGGCACUUCAGUAC | 6.26 | 72.5 |  |  |
| CUUCCAGUUGCAGGAUAUCGAGAGGAGAGAUUACGAGAAGGGCAACAUGAGGAUCACCCAUGUAUGUGCUUGGGACAACCUAUC | 16.8 | 107 |  |  |
| UUGGACGUCGUAGGAUUUGUAGGAUAUUCCUACAUGAGGAUCACCCAUGUUGACAUGGAAGAAGGACAGAAGGACGAUGUCCAU |  |  | 87.3 | 5.51 |
| AUUUUGUGAGGAUAUUAGUUGUAGAAAAUUGUUAGUAUAGCUGAGAAGGCACAUGAGGAUCACCCAUGUACAUC | 18 | 57.9 |  |  |
| UAUUAGUAAGGAUAUCUCGUCAUGGACGUGAGUCCAUGACGAGAGAAGGUACAUGAGGAUCACCCAUGUCUAUU | 18.1 | 19.4 |  |  |
| GGGUACAUCGGAGGAUAUCAUGUAAAUACAUGAGGAUCACCCAUGUCCAUGGAGACAUCGGAGAUUGAGAAGGCCGAUGUACCG |  |  | 171 | 203 |
| UAACAGACGCCUUACAUGAGGAUCACCCAUGUGGCCUUAACCAGAAGGCCCGGAAGAUGACUCAGGGAGGAUAUGGUUUAACAG |  |  | 349 | 57.3 |
| AAGGCGUCAGGAUAUCCAAUAUAUGACAUGAGGAUCACCCAUGUUUCCACUCGUACCUCCGGAGAAGGGACGAAUA | 29.1 | 27.5 |  |  |
| GACAUGUGAGGAUAUCUGAUGUCUAACUUCGGUUAGACAUCAGAGAAGGCACAUGAGGAUCACCCAUGUCUGUC | 194 | 232 |  |  |
| UUGCAGUCGUCAGGAUAUAGUAUUACGGCCUUUCAUUUCUUCAUACAUGAGGAUCACCCAUGUCGCUAGAAGGGCUUAUCGCUU | 14.8 | 13.2 |  |  |
| AAACUGCAUGUGAGGAUAUGCACCGACUAAACCGGGCAGAAGGCACAUGAGGAUCACCCAUGUCAUCCUAUUGC | 8.62 | 18.1 |  |  |
| GUUAUGUUAGGAUAUGCUUAUGGUGGAUAAUCAGAUAUGAUGCAGAAGGGACAUGAGGAUCACCCAUGUACUGU | 21 | 23.8 |  |  |
| AGCUGUGGCAGAGGAUAUACUUCAAUAAUCCAUUGCAAAUAGCGAUGGACAUGAGGAUCACCCAUGUAGAAGGCUGUCUCAGCA | 19.9 | 46.2 |  |  |
| GGAUAGGACAGAGGAUAUACGGAUAGGAUCUACUAUCAAACAAGUCCUACAUGAGGAUCACCCAUGUAGAAGGCUGUCCUAUCG | 16.9 | 22.1 |  |  |
| AGAUUUGUACAUGAGGAUCACCCAUGUUAAUAGGUGUUUGUCAGAAGGCAUUAAGAGAGAAUUAAUGAGGAUAUGAAGUUACAU |  |  | 42.3 | 21.7 |
| UUUUACUAGUAAGGAUAUACUAGCGAUUAGCUUGUAGAAGGUACAGUCUUAUGUAUAACAUGUUAACAUGAGGAUCACCCAUGU |  |  | 62.1 | 34.5 |
| AUUAUUUAGUAGAAGGACGACUAUUAAUAUUUCGUAGGAUAUACUAUUUACAUGAGGAUCACCCAUGUUUAAAUGGAACAAUGU | 11.2 | 14 |  |  |
| GCAUACAUUCGAGGAUAUCGGUGAACAAAUUAACGAGAAGGCGAUAGAAUGUCUCAUCUUAUGAACAUGAGGAUCACCCAUGUA |  |  | 30 | 26.2 |
| UAUAUAUAGUAAGGAUAUAUAUUUAUUUUAUAAAUAGAAGGUACAGACAUGAGGAUCACCCAUGUUAUAAUAUGGACAUGUGGA | 52.5 | 69.4 |  |  |
